Source: ChEMBL document CHEMBL1151772, “Discovery of multitarget inhibitors by combining molecular docking with common pharmacophore matching” (J Med Chem, 2008)

What was measured:
[1] = target: T1, Leukotriene A-4 hydrolase (Homo sapiens, UniProt P09960); experiment: Inhibition of epoxide hydrolase activity of human leukotriene A4 hydrolase assessed as LTB4 level by ELISA
T1 sequence (P09960 whole entry): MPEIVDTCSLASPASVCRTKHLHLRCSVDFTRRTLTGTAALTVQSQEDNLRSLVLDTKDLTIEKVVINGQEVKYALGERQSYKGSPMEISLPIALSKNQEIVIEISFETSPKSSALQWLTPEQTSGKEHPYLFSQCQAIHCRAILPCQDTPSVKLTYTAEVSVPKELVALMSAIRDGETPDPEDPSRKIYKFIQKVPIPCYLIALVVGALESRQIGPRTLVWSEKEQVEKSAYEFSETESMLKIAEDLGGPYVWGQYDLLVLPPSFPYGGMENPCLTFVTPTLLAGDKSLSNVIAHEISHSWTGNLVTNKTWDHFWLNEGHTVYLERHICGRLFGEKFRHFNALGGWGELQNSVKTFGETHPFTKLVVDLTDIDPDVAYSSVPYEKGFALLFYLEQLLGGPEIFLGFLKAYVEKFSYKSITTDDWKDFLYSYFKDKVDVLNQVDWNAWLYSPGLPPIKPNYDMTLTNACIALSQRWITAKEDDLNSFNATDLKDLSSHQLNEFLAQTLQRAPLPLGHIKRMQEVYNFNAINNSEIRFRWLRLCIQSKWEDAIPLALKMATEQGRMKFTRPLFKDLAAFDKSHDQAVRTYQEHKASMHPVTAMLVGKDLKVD
Method in brief: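 LTA4 prepared by hydrolysing LTA4 methyl ester in cold acetone/NaOH under nitrogen. Enzyme (300 ng) preincubated with compound 15 min at 37 °C in 10 mM sodium phosphate pH 7.4, 4 mg/mL BSA, 5% DMSO. Reaction started with LTA4 (150 nM final), 10 min at 37 °C, stopped by dilution into buffer; LTB4 measured by ELISA. Three separate experiments.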

[2] = target: T1, Leukotriene A-4 hydrolase; experiment: Inhibition of aminopeptidase activity of human leukotriene A4 hydrolase assessed as para-nitroanilide release by spectrophotometry
Method in brief: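 Enzyme (1-20 µg) in 50 mM Tris-HCl pH 8.0 with 100 mM NaCl at 37 °C; inhibitor preincubated 2 min; 5% v/v DMSO final. Started with 0.125 mM Ala-p-nitroanilide; p-NA formation followed at 405 nm for 15 min, quantified against p-NA standard curve. IC50 from initial rates across inhibitor concentrations via V0/V = 1 + [I]/IC50; three separate experiments.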

[3] = target: T2, Phospholipase A2, membrane associated (Homo sapiens, UniProt P14555); experiment: Inhibition of human nonpancreatic secretory phospholipase A2
T2 sequence (P14555 whole entry): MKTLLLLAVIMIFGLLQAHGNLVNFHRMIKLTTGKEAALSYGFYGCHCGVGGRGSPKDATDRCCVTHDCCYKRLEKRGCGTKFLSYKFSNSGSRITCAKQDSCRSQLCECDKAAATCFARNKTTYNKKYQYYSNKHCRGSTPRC
Method in brief: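 Inhibitor preincubated with substrate 10 min at 25 °C. Enzyme added to start; ex 377/em 470 nm read kinetically for 20 min. IC50 from initial rates via V0/V = 1 + [I]/IC50; three separate experiments.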

| Structure (SMILES) | IC50 [1] [µM] | IC50 [2] [µM] | IC50 [3] [µM] |
| --- | --- | --- | --- |
| NCCc1c[nH]c2c(OCc3ccccc3)cccc12 | 217 | 12.5 | 52.5 |
| NC(Cc1c[nH]c2ccc(OCc3ccccc3)cc12)C(=O)O (stereo not given) | 231 | 17.3 | 42.1 |
| O=C(C[n+]1ccc(Cc2ccc([N+](=O)[O-])cc2)cc1)c1ccccc1 | 386 | 23.4 | 43.7 |
| NCCOc1ccc(Oc2ccccc2)cc1 |  |  | 7.3 |
